Drawing on ChEMBL document CHEMBL2311390, “Synthesis and preliminary evaluation of pharmacological properties of some piperazine derivatives of xanthone” (Bioorg Med Chem, 2013), this text covers Activity for three molecules.

Data set [1] concerns Rattus norvegicus. Put plainly: Cardiotoxicity in Wistar rat assessed as QRS interval at 10 mg/kg, iv after 15 mins by ECG analysis. It counts as toxicity, organism-based. Also on record: dose 10 mg/kg, route intravenous. The conditions noted are these: in vivo, 0.25 h. In short, it runs like this: (§1)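 Male normotensive Wistar rats, 170–350 g, six per group. Compound given iv at a constant volume of 1 mL/kg. ECG was recorded just before dosing and at 1, 5 and 15 min after. PQ, QRS and QT intervals and heart rate were read from the trace. Groups were compared by one-way ANOVA.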

The test system of data set [2] is Rattus norvegicus. Description: Cardiotoxicity in Wistar rat assessed as PQ interval at 10 mg/kg, iv after 15 mins by ECG analysis. It counts as toxicity, organism-based. Also on record: dose 10 mg/kg, route intravenous. Particulars: in vivo, 0.25 h. In outline:
as §1

For data set [3], the system named is Rattus norvegicus. Description: Cardiotoxicity in Wistar rat assessed as QT interval at 10 mg/kg, iv after 5 mins by ECG analysis. It counts as toxicity, organism-based. Also on record: dose 10 mg/kg, route intravenous. The conditions noted are these: in vivo. In short, it runs like this:
as §1

Data set [4] relates to Rattus norvegicus. Put plainly: Cardiotoxicity in Wistar rat assessed as hear beats per min at 10 mg/kg, iv after 15 mins by ECG analysis. In kind it is toxicity, organism-based. Also on record: dose 10 mg/kg, route intravenous. The conditions noted are these: in vivo, 0.25 h. In outline:
as §1

For data set [5], the system named is Rattus norvegicus. Description: Cardiotoxicity in Wistar rat assessed as PQ interval at 10 mg/kg, iv after 5 mins by ECG analysis. It counts as toxicity, organism-based. Also on record: dose 10 mg/kg, route intravenous. The conditions noted are these: in vivo. In short, it runs like this:
as §1

In data set [6] the test system is Rattus norvegicus. Put plainly: Cardiotoxicity in Wistar rat assessed as QT interval at 10 mg/kg, iv after 15 mins by ECG analysis. In kind it is toxicity, organism-based. The conditions noted are these: in vivo, 0.25 h. Also on record: dose 10 mg/kg, route intravenous. In outline:
as §1

The subject of data set [7] is Rattus norvegicus. Put plainly: Cardiotoxicity in Wistar rat assessed as PQ interval at 10 mg/kg, iv after 10 mins by ECG analysis. In kind it is toxicity, organism-based. Also on record: dose 10 mg/kg, route intravenous. The conditions noted are these: in vivo.
In data set [8] the test system is Rattus norvegicus. Put plainly: Hypotensive activity in normotensive Wistar rat assessed as reduction of diastolic blood pressure at 0.16 mg/kg, iv after 10 mins. In kind it is functional, Artery. In outline: (§2)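 Male normotensive Wistar rats were anaesthetised with thiopental 75 mg/kg ip. The right carotid artery was cannulated with heparinised saline for pressure recording. After 5 min of stabilisation, compound was injected into the tail vein at 1 mL/kg. Systolic and diastolic pressure were followed up to 60 min. Data are means ± SEM of 5–6 rats, analysed by one-way ANOVA.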

The test system of data set [9] is Rattus norvegicus. Put plainly: Hypotensive activity in normotensive Wistar rat assessed as reduction of systolic blood pressure at 0.31 mg/kg, iv after 20 mins. It counts as functional, Artery. In outline: (§3)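 Male normotensive Wistar rats (170–350 g) anaesthetised with thiopental 75 mg/kg ip; right carotid artery cannulated with heparinised saline-filled polyethylene tubing for pressure recording. After a 5 min stabilisation, compound given into the caudal vein at 1 mL/kg. Systolic pressure is recorded at 0, 5, 10, 20, 30 and 60 min, and the data are reported as mean ± SEM of five to six animals, with one-way ANOVA.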

Data set [10] deals with Rattus norvegicus. Description: Hypotensive activity in normotensive Wistar rat assessed as reduction of systolic blood pressure at 0.16 mg/kg, iv after 30 mins. In kind it is functional, Artery. In outline:
as §3

For data set [11], the system named is Rattus norvegicus. Put plainly: Hypotensive activity in normotensive Wistar rat assessed as reduction of systolic blood pressure at 0.16 mg/kg, iv after 20 mins. It counts as functional, Artery. In outline: as §3
Data set [12] has as its system Rattus norvegicus. Put plainly: Hypotensive activity in normotensive Wistar rat assessed as reduction of diastolic blood pressure at 0.31 mg/kg, iv after 60 mins. In kind it is functional, Artery. In short, it runs like this: as §2
Data set [13] deals with Rattus norvegicus. Description: Hypotensive activity in normotensive Wistar rat assessed as reduction of systolic blood pressure at 0.16 mg/kg, iv after 10 mins. It counts as functional, Artery. In outline:
as §2

Data set [14] deals with Rattus norvegicus. Description: Hypotensive activity in normotensive Wistar rat assessed as reduction of diastolic blood pressure at 0.16 mg/kg, iv after 60 mins. It counts as functional, Artery. In short, it runs like this: as §2
The subject of data set [15] is Rattus norvegicus. Put plainly: Hypotensive activity in normotensive Wistar rat assessed as reduction of systolic blood pressure at 0.16 mg/kg, iv after 60 mins. It counts as functional, Artery. In outline: as §3
The test system of data set [16] is Rattus norvegicus. Description: Hypotensive activity in normotensive Wistar rat assessed as reduction of diastolic blood pressure at 0.31 mg/kg, iv after 30 mins. In kind it is functional, Artery. In short, it runs like this:
as §2

In data set [17] the test system is Rattus norvegicus. Description: Hypotensive activity in normotensive Wistar rat assessed as reduction of diastolic blood pressure at 0.31 mg/kg, iv after 5 mins. It counts as functional, Artery. In short, it runs like this: as §2
Data set [18] has as its system Rattus norvegicus. Description: Hypotensive activity in normotensive Wistar rat assessed as reduction of systolic blood pressure at 0.16 mg/kg, iv after 5 mins. It counts as functional, Artery. In outline:
as §3

The subject of data set [19] is Rattus norvegicus. Put plainly: Hypotensive activity in normotensive Wistar rat assessed as reduction of diastolic blood pressure at 0.31 mg/kg, iv after 20 mins. It counts as functional, Artery. In short, it runs like this: as §2
Data set [20] has as its system Rattus norvegicus. Put plainly: Hypotensive activity in normotensive Wistar rat assessed as reduction of diastolic blood pressure at 1.25 mg/kg, iv after 10 mins. In kind it is functional, Artery. In outline:
as §2

The test system of data set [21] is Rattus norvegicus. Put plainly: Hypotensive activity in normotensive Wistar rat assessed as reduction of systolic blood pressure at 1.25 mg/kg, iv after 10 mins. In kind it is functional, Artery. In short, it runs like this: as §3
Data set [22] relates to Rattus norvegicus. Description: Hypotensive activity in normotensive Wistar rat assessed as reduction of diastolic blood pressure at 1.25 mg/kg, iv after 20 mins. In kind it is functional, Artery. In short, it runs like this: as §2
The test system of data set [23] is Rattus norvegicus. Description: Hypotensive activity in normotensive Wistar rat assessed as reduction of diastolic blood pressure at 1.25 mg/kg, iv after 60 mins. In kind it is functional, Artery. In outline: as §2

As to `Cl.Cl.Cl.O=c1c2ccc(Cl)cc2oc2c(OCC(O)CN3CCN(Cc4ccccc4)CC3)cccc12` (racemic), the Activity in data set [1] is on record as 20.1 ms; in data set [2], 40.9 ms; in data set [3], 74 ms; in data set [4], 268.8 bpm; in data set [5] it was 41.9 ms; in [6], 78.8 ms. Further, the Activity in [7] stood at 41.1 ms.
As to `COc1ccccc1N1CCN(CC(O)COc2cccc3c(=O)c4ccccc4oc23)CC1.Cl` (racemic), the Activity was determined as 110.2 mmHg in data set [8]; 120.6 mmHg in data set [9]; 115.7 mmHg in [10]; 118.5 mmHg in data set [11]; 98.4 mmHg in data set [12]; 124.8 mmHg in data set [13]. In addition, the Activity in data set [14] came to 101.5 mmHg; in data set [15], 115.2 mmHg; in data set [16], 100.6 mmHg; in data set [17] it was 102.8 mmHg; in [18], 124 mmHg; in data set [19] it was 102 mmHg.
Take `Cl.Cl.Cl.O=c1c2ccc(Cl)cc2oc2c(OCC(O)CN3CCN(CCOc4ccccc4)CC3)cccc12` (racemic): the Activity in data set [20] stood at 101.2 mmHg; in data set [1], 20.4 ms; in data set [21], 115.2 mmHg; in data set [2] it was 32.81 ms; in [3], 54.4 ms; in data set [4], 283.41 bpm. The Activity is listed as 33.12 ms in data set [5]; 97.4 mmHg in data set [22]; 53.2 ms in [6]; 33.6 ms in data set [7]; 103.6 mmHg in data set [23].
